Values after ≈ are worked out from the molar mass of the structure shown. Active and inactive are the calls of the source. The rule behind the calls is not given here.
Key:
Pseudomonas aeruginosa [1] = assay: Antibacterial activity against Pseudomonas aeruginosa MTCC 2453 after 24 hrs by agar dilution method; format: functional; settings: MTCC 2453, 24 h
Candida albicans [2] = assay: Antifungal activity against Candida albicans MTCC 3017 after 48 hrs by agar dilution method; format: functional; settings: MTCC 3017, 48 h
Method in brief: (§1)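 Same disk/dilution format as the antibacterial assay, on potato dextrose agar (39 g/L). Compounds were from DMSO stock, loaded at 1 to 80 per disk, in triplicate. Plates were incubated at 28 ± 2 °C for 48 h. MIC was the lowest amount that arrested growth. Equivalent DMSO served as solvent control.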

[3] = system: Mycobacterium tuberculosis; assay: Antibacterial activity against Mycobacterium tuberculosis H37Rv after 2 to 3 weeks by broth microdilution method; format: functional
Method in brief: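 M. tuberculosis H37Rv, first screened at a single concentration of 32 in triplicate in a microtiter plate (microplate dilution assay). Compounds active in this screen were then taken to MIC determination by broth microdilution. Compounds were dissolved in DMSO.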

Bacillus subtilis [4] = assay: Antibacterial activity against Bacillus subtilis MTCC 121 after 24 hrs by agar dilution method; format: functional; settings: MTCC 121, 24 h
Micrococcus luteus [5] = assay: Antibacterial activity against Micrococcus luteus MTCC 2470 at 80 ug/ml after 24 hrs by agar dilution method; format: functional, organism-based
Staphylococcus [6] = assay: Antibacterial activity against Staphylococcus MLS-16 MTCC 2940 after 24 hrs by agar dilution method; format: functional; settings: MLS-16 MTCC 2940, 24 h
[7] = system: Mycobacterium tuberculosis; assay: Antibacterial activity against Mycobacterium tuberculosis H37Rv at 32 ug/ml […] by agar dilution method; format: functional, organism-based
Staphylococcus aureus [8] = assay: Antibacterial activity against Staphylococcus aureus MTCC 96 at 80 ug/ml after 24 hrs by agar dilution method; format: functional, organism-based
Escherichia coli = assay: Antibacterial activity against Escherichia coli MTCC 739 at 80 ug/ml after 24 hrs by agar dilution method; format: functional, organism-based
Staphylococcus [9] = assay: Antibacterial activity against Staphylococcus MLS-16 MTCC 2940 at 80 ug/ml after 24 hrs by agar dilution method; format: functional, organism-based
Bacillus subtilis [10] = assay: Antibacterial activity against Bacillus subtilis MTCC 121 at 80 ug/ml after 24 hrs by agar dilution method; format: functional, organism-based
Raoultella planticola = assay: Antibacterial activity against Klebsiella planticola MTCC 530 at 80 ug/ml after 24 hrs by agar dilution method; format: functional, organism-based
Pseudomonas aeruginosa [11] = assay: Antibacterial activity against Pseudomonas aeruginosa MTCC 2453 at 80 ug/ml after 24 hrs by agar dilution method; format: functional, organism-based
Candida albicans [12] = assay: Antifungal activity against Candida albicans MTCC 3017 at 80 ug/ml after 48 hrs by agar dilution method; format: functional, organism-based; method in brief: as §1
Staphylococcus aureus [13] = assay: Antibacterial activity against Staphylococcus aureus MTCC 96 after 24 hrs by agar dilution method; format: functional; settings: MTCC 96, 24 h
Bacillus subtilis [14] = assay: Antibacterial activity against Bacillus subtilis MTCC 121 at 20 ug/ml after 24 hrs by disk diffusion method; format: functional; settings: MTCC 121, 24 h, read-out: IZ
Staphylococcus [15] = assay: Antibacterial activity against Staphylococcus MLS-16 MTCC 2940 at 20 ug/ml after 24 hrs by disk diffusion method; format: functional; settings: MLS-16 MTCC 2940, 24 h, read-out: IZ
Staphylococcus aureus [16] = assay: Antibacterial activity against Staphylococcus aureus MTCC 96 at 20 ug/ml after 24 hrs by disk diffusion method; format: functional; settings: MTCC 96, 24 h, read-out: IZ
Micrococcus luteus [17] = assay: Antibacterial activity against Micrococcus luteus MTCC 2470 at 20 ug/ml after 24 hrs by disk diffusion method; format: functional; settings: MTCC 2470, 24 h, read-out: IZ
Pseudomonas aeruginosa [18] = assay: Antibacterial activity against Pseudomonas aeruginosa MTCC 2453 at 20 ug/ml after 24 hrs by disk diffusion method; format: functional; settings: MTCC 2453, 24 h, read-out: IZ
Candida albicans [19] = assay: Antifungal activity against Candida albicans MTCC 3017 at 20 ug/ml after 24 hrs by disk diffusion method; format: functional; settings: MTCC 3017, 24 h, read-out: IZ
Micrococcus luteus [20] = assay: Antibacterial activity against Micrococcus luteus MTCC 2470 after 24 hrs by agar dilution method; format: functional; settings: MTCC 2470, 24 h

Row | SMILES | MIC (Pseudomonas aeruginosa [1]) | MIC (Candida albicans [2]) | MIC (Bacillus subtilis [4]) | Activity (Micrococcus luteus [5]) | MIC (Staphylococcus [6]) | Activity [7] | Activity (Staphylococcus aureus [8]) | Activity (Escherichia coli) | Activity (Staphylococcus [9]) | Activity (Bacillus subtilis [10]) | Activity (Raoultella planticola) | Activity (Pseudomonas aeruginosa [11]) | Activity (Candida albicans [12]) | MIC (Staphylococcus aureus [13]) | other results
1 | O=C1O[C@@H](CNS(=O)(=O)c2ccc(F)cc2)CN1c1ccc(N2CCOCC2)c(F)c1 | 10 µg/mL (≈ 22.1 µM) | 10 µg/mL (≈ 22.1 µM) | 10 µg/mL (≈ 22.1 µM) | inactive | 10 µg/mL (≈ 22.1 µM) |  |  |  |  |  |  |  |  |  | MIC [3]: 1 µg/mL (≈ 2.21 µM)
2 | O=C1O[C@@H](CNS(=O)(=O)c2cc(S(=O)(=O)c3ccccc3)cs2)CN1c1ccc(N2CCOCC2)c(F)c1 |  |  |  | inactive |  | inactive | inactive | inactive | inactive | inactive | inactive | inactive | inactive |  | 
3 | O=C1O[C@@H](CNS(=O)(=O)c2ccc(Oc3ccccc3)cc2)CN1c1ccc(N2CCSCC2)c(F)c1 | 20 µg/mL (≈ 36.8 µM) | 20 µg/mL (≈ 36.8 µM) |  | inactive | 8 µg/mL (≈ 14.7 µM) | inactive |  | inactive |  | inactive | inactive |  |  | 8 µg/mL (≈ 14.7 µM) | 
4 | O=C1O[C@@H](CNS(=O)(=O)c2cccc(Cl)c2)CN1c1ccc(N2CCSCC2)c(F)c1 | 10 µg/mL (≈ 20.6 µM) |  | 20 µg/mL (≈ 41.2 µM) | inactive |  | inactive | inactive | inactive | inactive |  | inactive |  | inactive |  | 
5 | O=C1O[C@@H](CNS(=O)(=O)c2ccc(F)cc2Cl)CN1c1ccc(N2CCOCC2)c(F)c1 |  |  | 8 µg/mL (≈ 16.4 µM) | inactive | 20 µg/mL (≈ 41 µM) | inactive |  | inactive |  |  | inactive | inactive | inactive | 20 µg/mL (≈ 41 µM) | 
6 | O=C1O[C@@H](CNS(=O)(=O)c2ccc(F)cc2)CN1c1ccc(N2CCSCC2)c(F)c1 | 10 µg/mL (≈ 21.3 µM) | 10 µg/mL (≈ 21.3 µM) | 8 µg/mL (≈ 17 µM) |  | 10 µg/mL (≈ 21.3 µM) | inactive |  | inactive |  |  | inactive |  |  | 10 µg/mL (≈ 21.3 µM) | zone of inhibition at 20 µg/mL (Bacillus subtilis [14]): 23 mm; zone of inhibition at 20 µg/mL (Staphylococcus [15]): 17 mm; zone of inhibition at 20 µg/mL (Staphylococcus aureus [16]): 18 mm; zone of inhibition at 20 µg/mL (Micrococcus luteus [17]): 14 mm; zone of inhibition at 20 µg/mL (Pseudomonas aeruginosa [18]): 17 mm; zone of inhibition at 20 µg/mL (Candida albicans [19]): 16 mm; MIC (Micrococcus luteus [20]): 10 µg/mL (≈ 21.3 µM)
